Consider 14 compounds from PubChem BioAssay.

Molecules are shown by their SMILES. Calls of active or inactive are those of the source.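 Rule for the calls, unless noted: active = GFP response above 150% of the DMSO level; inconclusive = fewer than 70 events counted for a yeast strain; inactive = the rest.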

Experiment [1] is described as follows: hit retest on RPL19A-GFP reporter strain – cell-based, S. cerevisiae, flow cytometry, cherry picks, mother/daughter gates, confirmation (AID 2270;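 active = GFP response below 50% of the DMSO control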). The following applies: 3 h, at 10 µM, stronger effect = lower value, 100 = same GFP as DMSO wells.
A short description of experiment [2]: yeast TOR pathway reporter LAP4-GFP change – cell-based, cherry picks, flow cytometry, mother/daughter gates, confirmation (AID 2271;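 active = GFP response above 150% of the DMSO control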;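 note: ratio of sample to DMSO plate mean so 100% equals DMSO level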). Particulars: S. cerevisiae LAP4-GFP strain, 3 h, at 10 µM, stronger effect = higher value, 100 means same as DMSO control. Summed up: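 Material: Alexa 633-stained baker's yeast GFP-fusion strain; Compound dosing: single test-compound dose, 10 µM final; Incubation: 30 °C, 3 h compound incubation, rotating; Detection: HT flow cytometry, GFP fluorescence channel; Control set: positive rapamycin (400 ng/mL), negative DMSO.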
(In general: A flow cytometer gives signals particle by particle.)

The nature of experiment [3]: TOR pathway reporter MEP2-GFP, retest of hits – S. cerevisiae, flow cytometry GFP, cherry picks, confirmation (AID 2272;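 active = GFP response above 150% of the DMSO control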;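 note: ratio of well signal to plate DMSO mean so 100% equals DMSO level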). The following applies: S. cerevisiae MEP2-GFP strain, 3 h, at 10 µM, stronger effect = higher value.
Experiment [4] in a line: yeast AGP1-GFP fluorescence change, single-dose – cell-based, flow cytometry, S. cerevisiae, cherry picks, confirmation (AID 2273).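 Note: median GFP channel fluorescence over the whole cell population gate.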 The following applies: S. cerevisiae AGP1-GFP strain, 3 h, at 10 µM.
The nature of experiment [5]: TOR pathway CIT2 reporter hit retest – S. cerevisiae, GFP fusion, cherry picks, mother/daughter gates, confirmation (AID 2274). The following applies: S. cerevisiae CIT2-GFP strain, flow cytometry, 3 h, at 10 µM, stronger effect = higher value.
The mark [6] stands for this setting: measured here: daughter cell gate.
Setting [7] is: measured here: mother cell gate.
Where [8] appears, read: measured here: daughter cell gate response.
Where [9] appears, read: measured here: mother cell gate response.

On to `CCOc1ccc(Nc2nc(N(C)c3ccccc3)nc(N)c2[N+](=O)[O-])cc1`, for which the GFP response vs DMSO was 92.1% (inactive) in experiment [1], 94.7% in experiment [1] (setting [6]), 91.7% in experiment [1] (setting [7]) and 106% (inactive) in experiment [3]. Further, the GFP response relative to DMSO in experiment [2] was 96.5% (inactive); in experiment [2] (setting [8]), 95%; in experiment [2] (setting [9]), 95.6%. Moreover, the GFP response, % of DMSO is 113% (inactive) in experiment [4], 104% (inactive) in experiment [5], 104% in experiment [5] (setting [6]) and 106% in experiment [5] (setting [7]).

In the case of `COc1ccccc1C1CCN(Cc2c(C)[nH]c3ccccc23)CC1`, the GFP response vs DMSO is 103% (inactive) in experiment [1], 102% in experiment [1] (setting [6]), 104% in experiment [1] (setting [7]) and 99% (inactive) in experiment [3]. Also, the values for the GFP response relative to DMSO in experiment [2], in experiment [2] (setting [8]) and in experiment [2] (setting [9]) were 97% (inactive), 95.9% and 96.2%, respectively. In addition, the GFP response, % of DMSO in experiment [4] is 102% (inactive); in experiment [5] it was 98.8% (inactive); in experiment [5] (setting [6]), 97.4%; in experiment [5] (setting [7]) it was 98.1%.

As for `COc1ccc(-c2nc3cc(C)ccn3c2NCC2CCCO2)cc1OC` (centres undefined), the GFP response vs DMSO is 94.8% (inactive) in experiment [1], 96.4% in experiment [1] (setting [6]), 93.4% in experiment [1] (setting [7]) and 99% (inactive) in experiment [3]. For the same compound, the GFP response relative to DMSO was 97% (inactive) in experiment [2], 94.2% in experiment [2] (setting [8]) and 96.2% in experiment [2] (setting [9]). The GFP response, % of DMSO in experiment [4] is 104% (inactive); in experiment [5], 100% (inactive); in experiment [5] (setting [6]), 101%; in experiment [5] (setting [7]), 99.3%.

Consider `[O-][n+]1cccc2c(Br)cc(Br)c(O)c21`, for which the GFP response vs DMSO in experiment [1] was 98.2% (inactive); in experiment [1] (setting [6]), 99.6%; in experiment [1] (setting [7]), 95.6%; in experiment [3], 178% (active). For the same compound, the GFP response relative to DMSO in experiment [2] is 258% (active); in experiment [2] (setting [8]), 215%; in experiment [2] (setting [9]), 251%. In addition, the GFP response, % of DMSO in experiment [4] was 112% (inactive); in experiment [5] it was 101% (inactive); in experiment [5] (setting [6]) it was 103%; in experiment [5] (setting [7]), 95.7%.

`C(=N\Nc1nc(-c2cccnc2)nc2ccccc12)/c1ccccc1`: the GFP response vs DMSO in experiment [1] was 101% (inactive); in experiment [1] (setting [6]) it was 101%; in experiment [1] (setting [7]) it was 102%; in experiment [3], 102% (inactive). The GFP response relative to DMSO in experiment [2] is 99.2% (inactive); in experiment [2] (setting [8]), 99.2%; in experiment [2] (setting [9]), 98.3%. Further, the GFP response, % of DMSO was 95.6% (inactive) in experiment [4], 104% (inactive) in experiment [5], 105% in experiment [5] (setting [6]) and 103% in experiment [5] (setting [7]).

With `CN(C)c1ccc(N=Cc2nc(-c3ccccc3)oc2OC(=O)c2ccccc2)cc1`, the GFP response vs DMSO in experiment [1] was 98.6% (inactive); in experiment [1] (setting [6]), 100%; in experiment [1] (setting [7]) it was 98.5%; in experiment [3], 115% (inactive). Besides, the GFP response relative to DMSO in experiment [2] is 105% (inactive); in experiment [2] (setting [8]), 103%; in experiment [2] (setting [9]) it was 105%. The GFP response, % of DMSO was 111% (inactive) in experiment [4], 107% (inactive) in experiment [5], 103% in experiment [5] (setting [6]) and 107% in experiment [5] (setting [7]).

Consider `COc1ccc(N2C(=O)C(Cl)=C(Nc3ccccc3O)C2=O)cc1`, for which the GFP response vs DMSO in experiment [1] was 99.6% (inactive); in experiment [1] (setting [6]), 98.8%; in experiment [1] (setting [7]), 100%; in experiment [3], 112% (inactive). The results for the GFP response relative to DMSO in experiment [2], in experiment [2] (setting [8]) and in experiment [2] (setting [9]) were 102% (inactive), 101% and 103%, respectively. In addition, the GFP response, % of DMSO in experiment [4] was 98.8% (inactive); in experiment [5], 100% (inactive); in experiment [5] (setting [6]) it was 95.6%; in experiment [5] (setting [7]), 99.3%.

`Cc1ccc(-c2nnn(CC(=O)N(CC(=O)NC3CCCC3)c3ccc(F)cc3)n2)o1`: the GFP response vs DMSO in experiment [1] was 97.4% (inactive); in experiment [1] (setting [6]) it was 98.4%; in experiment [1] (setting [7]) it was 96.8%; in experiment [3], 99% (inactive). The GFP response relative to DMSO in experiment [2] is 97% (inactive); in experiment [2] (setting [8]), 95.9%; in experiment [2] (setting [9]) it was 96.2%. The GFP response, % of DMSO in experiment [4] was 104% (inactive); in experiment [5], 100% (inactive); in experiment [5] (setting [6]), 103%; in experiment [5] (setting [7]), 99.3%.

For the compound `COc1ccc(C2=CC(=O)N(Nc3ccccc3)C2=O)cc1`, the GFP response vs DMSO in experiment [1] is 102% (inactive); in experiment [1] (setting [6]), 101%; in experiment [1] (setting [7]), 95.8%; in experiment [3], 107% (inactive). Also, the results for the GFP response relative to DMSO in experiment [2], in experiment [2] (setting [8]) and in experiment [2] (setting [9]) were 178% (active), 170% and 172%, respectively. Moreover, the GFP response, % of DMSO in experiment [4] is 105% (inactive); in experiment [5], 99.1% (inactive); in experiment [5] (setting [6]), 108%; in experiment [5] (setting [7]) it was 90.2%.

Regarding `Cc1ccc(CS(=O)(=O)c2ncc(Cl)c(C(=O)Nc3nnc(C)s3)n2)cc1`, the GFP response vs DMSO is 99.6% (inactive) in experiment [1], 99.8% in experiment [1] (setting [6]), 98.6% in experiment [1] (setting [7]) and 101% (inactive) in experiment [3]. Moreover, the GFP response relative to DMSO in experiment [2] is 102% (inactive); in experiment [2] (setting [8]), 104%; in experiment [2] (setting [9]) it was 104%. Moreover, the GFP response, % of DMSO in experiment [4] is 113% (inactive); in experiment [5], 103% (inactive); in experiment [5] (setting [6]), 99.3%; in experiment [5] (setting [7]), 104%.

Regarding `Cc1ccc(/C=N/Nc2ncc(Cl)cc2Cl)s1`, the GFP response vs DMSO in experiment [1] was 86.7% (inactive); in experiment [1] (setting [6]), 62.7%; in experiment [1] (setting [7]), 78.2%; in experiment [3] it was 115% (inactive). For the same compound, the GFP response relative to DMSO in experiment [2] was 331% (active); in experiment [2] (setting [8]), 202%; in experiment [2] (setting [9]), 317%. For the same compound, the GFP response, % of DMSO in experiment [4] was 81.8% (inactive); in experiment [5] it was 107% (inactive); in experiment [5] (setting [6]) it was 95.4%; in experiment [5] (setting [7]), 98.5%.

Consider `CC(=O)Oc1ccc(N2C(=O)C3C4C=CC(O4)C3C2=O)cc1` (centres undefined), for which the GFP response vs DMSO was 98.2% (inactive) in experiment [1], 99.1% in experiment [1] (setting [6]), 98.9% in experiment [1] (setting [7]) and 107% (inactive) in experiment [3]. In addition, the figures for the GFP response relative to DMSO in experiment [2], in experiment [2] (setting [8]) and in experiment [2] (setting [9]) were 102% (inactive), 101% and 101%, respectively. Besides, the GFP response, % of DMSO in experiment [4] is 96.8% (inactive); in experiment [5], 99.7% (inactive); in experiment [5] (setting [6]) it was 99.1%; in experiment [5] (setting [7]), 99.7%.

`CCc1nnc(NC(=O)c2ccc(S(=O)(=O)N(CC)Cc3ccccc3)cc2)o1`: the GFP response vs DMSO is 98.4% (inactive) in experiment [1], 97.8% in experiment [1] (setting [6]), 98.8% in experiment [1] (setting [7]) and 102% (inactive) in experiment [3]. For the same compound, the GFP response relative to DMSO is 102% (inactive) in experiment [2], 105% in experiment [2] (setting [8]) and 99.5% in experiment [2] (setting [9]). The GFP response, % of DMSO in experiment [4] was 101% (inactive); in experiment [5] it was 105% (inactive); in experiment [5] (setting [6]), 106%; in experiment [5] (setting [7]) it was 104%.

In the case of `COc1ccc(N2C(=O)C(Cl)=C(N(CCO)Cc3ccccc3)C2=O)cc1`, the GFP response vs DMSO in experiment [1] is 101% (inactive); in experiment [1] (setting [6]), 99.1%; in experiment [1] (setting [7]), 102%; in experiment [3], 101% (inactive). Besides, the GFP response relative to DMSO in experiment [2] is 98.2% (inactive); in experiment [2] (setting [8]), 99.1%; in experiment [2] (setting [9]), 99.4%. Moreover, the GFP response, % of DMSO is 102% (inactive) in experiment [4], 100% (inactive) in experiment [5], 101% in experiment [5] (setting [6]) and 99.3% in experiment [5] (setting [7]).
